Data taken from ChEMBL document CHEMBL1649230, “Aryl rhodanines specifically inhibit staphylococcal and enterococcal biofilm formation” (Antimicrob Agents Chemother, 2009).
≈ marks a conversion by molar mass, not a printed value.

System: Staphylococcus aureus
Test: Antimicrobial activity against Staphylococcus aureus ATCC 35556 by M7-A7 method
Assay type: functional
Outline: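 Planktonic MIC by CLSI M7-A7 broth microdilution. Twofold compound dilutions made in DMSO at 50× final concentration and added to plates before inoculation; 2% DMSO final.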

Q: With `O=C(N[C@H](CO)[C@H](O)c1ccc([N+](=O)[O-])cc1)C(Cl)Cl` [CHLORAMPHENICOL] as the molecule, how does the MIC read?
A: 1 mg/L (≈ 3.09 µM)
